OX1R antag-1 = OX1R (human) antagonism. hit rate 1.8% among 330,000. OX1R-expressing cells, FRET antagonist read-out. AID 485270. inhibition, % at 6.6 µM; in the data active = inhibition mostly above about 38%, no sharp cut-off; inactive = mostly below about 40%;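 also: 0% = agonist challenge alone and 100% = reference antagonist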
CHO parental Ca = counter-screen: ATP calcium response change in parental CHO cells; AID 463079; hit rate 0.63% among 330,000; inhibition, % at 5.6 µM; parental CHO-K1, ATP-induced calcium, Fluo-8 fluorescence;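 active = inhibition above that plate's mean sample inhibition plus 3 SD, cut at about 26% in these data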;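 also: 0% = ATP-challenged DMSO wells and 100% = DMSO wells without ATP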
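test system = CHO parental line | reagent = ATP stimulus | measured by = intracellular calcium via Fluo-8 no-wash fluorescent dye | control set = ATP and no-ATP DMSO wells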
TAAR1 ag = agonists of human TAAR1; activation, % at 3 µM; hit rate 0.99% among 360,000; CHO RD-HGA16 TAAR1, Fluo-8 calcium fluorescence; vehicle wells 0%, saturating PEA agonist 100%; Q96RJ0;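 active = activation above the mean activation of all test compounds in the run plus 3 SD, cut at about 38% in these data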
Target sequence (Q96RJ0 whole entry, looked up): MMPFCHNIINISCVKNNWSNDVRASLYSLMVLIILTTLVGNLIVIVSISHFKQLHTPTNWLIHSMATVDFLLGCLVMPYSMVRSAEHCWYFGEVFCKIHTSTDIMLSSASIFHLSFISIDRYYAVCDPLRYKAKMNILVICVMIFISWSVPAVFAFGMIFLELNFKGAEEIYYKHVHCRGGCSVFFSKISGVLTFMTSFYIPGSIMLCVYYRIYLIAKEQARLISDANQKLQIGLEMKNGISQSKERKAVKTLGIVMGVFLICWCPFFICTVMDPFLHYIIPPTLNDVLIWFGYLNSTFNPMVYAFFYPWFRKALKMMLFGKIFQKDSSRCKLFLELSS
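Signal – calcium-sensitive Fluo-8 signal, excitation 470-495, emission 515-575 nm · System – RD-HGA16 (CHO) cells co-expressing Gα16 and hTAAR1 · Incubation – 17-24 h seeding, 75 min 37 °C dye, 30 min RT · Compound dosing – 3 µM single concentration · Repeats – no replicates (n 1)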
GPR7 antag = antagonists of human GPR7 (neuropeptides B/W receptor 1); inhibition, % at 4.4 µM; hit rate 1.1% among 290,000; P48145; GPR7-expressing cells, fluorescence antagonist assay; in the data active = inhibition above about 16%, passing the limit was not always enough;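 also: cells stimulated with the agonist NPW; 0% = agonist with vehicle and 100% = vehicle without agonist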
Target sequence (P48145 whole entry, looked up): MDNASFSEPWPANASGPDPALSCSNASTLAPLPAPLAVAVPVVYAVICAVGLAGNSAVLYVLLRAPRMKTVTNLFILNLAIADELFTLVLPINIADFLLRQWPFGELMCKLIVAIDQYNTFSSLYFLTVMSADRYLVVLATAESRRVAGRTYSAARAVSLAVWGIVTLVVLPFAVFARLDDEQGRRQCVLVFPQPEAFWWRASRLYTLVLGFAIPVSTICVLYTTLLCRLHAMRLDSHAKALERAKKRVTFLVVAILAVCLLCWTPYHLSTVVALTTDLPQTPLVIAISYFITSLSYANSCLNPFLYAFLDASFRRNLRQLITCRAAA
OX1R antag-2 = blocks the human orexin 1 receptor; O43613; CHO/OX1R cells, Fluo-8 calcium fluorescence, orexin A; inhibition, % at 5 µM; hit rate 0.43% among 330,000; AID 434989;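 active = inhibition above its plate's threshold, mean inhibition of all tested compounds on the plate plus 3 SD, cut at about 37% in these data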;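 also: 0% = orexin A challenge wells and 100% = SB-334867-A antagonist wells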
TAAR1 antag = human TAAR1 antagonism; CHO RD-HGA16 TAAR1, Fluo-8 calcium fluorescence, antagonist; hit rate 1.5% among 360,000; inhibition, % at 3 µM; Q96RJ0;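 active = inhibition above a per-plate cutoff, the mean inhibition of test compounds on that plate plus 3 SD, cut at about 49% in these data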;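 also: 0% = DMSO plus EC80 beta-PEA response and 100% = DMSO alone without agonist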
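System: RD-HGA16 CHO cells with stable hTAAR1 and Gα16 | Probe or stimulus: EC80 β-phenethylamine stimulus | Dosing: 3 µM, single point | Times: Dye loading 75 min at 37 °C, then 30 min room temperature | Measured by: Fluo-8 calcium-sensitive fluorescence | Read-out basis: % inhibition of agonist calcium response | Replicates: n of 1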
TAAR1 ag conf = confirmation of human TAAR1 agonists; shares compounds with TAAR1 ag; CHO RD-HGA16 TAAR1, Fluo-8 calcium fluorescence; scaled: DMSO 0%, maximal phenethylamine 100%; activation, % at 3 µM; hit rate 82% among 2,400; AID 651783;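 active = activation above a cutoff set at the run's mean compound activation plus 3 SD, cut at about 39% in these data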
Ga16 ag counter = counter-screen for TAAR1 agonists: nonselective agonists in parental cells; shares compounds with TAAR1 ag; CHO-Ga16 parental, Fluo-8 calcium fluorescence; normalized to maximal ATP response, DMSO zero; activation, % at 3 µM; hit rate 50% among 2,400; AID 651787;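 active = activation above the run cutoff, the mean activation over all tested wells plus 3 SD, cut at about 12% in these data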;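 also: 0% = DMSO wells and 100% = maximal ATP response on the peak over basal ratio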
TAAR1 desens = TAAR1 response desensitization, agonist counter-screen | shares compounds with TAAR1 ag | CHO RD-HGA16 hTAAR1, Fluo-8 calcium, beta-PEA response inhibition | inhibition, % at 3 µM | hit rate 46% among 2,400 | AID 651951;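 active = inhibition above the run cutoff, the mean inhibition of all test compounds plus 3 SD, cut at about 49% in these data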;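 also: beta-PEA stimulus applied at its EC80; loss of beta-PEA calcium signal after compound pretreatment read as receptor desensitization; 0% = DMSO with beta-PEA at EC80 and 100% = DMSO alone without agonist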
Ga16 nonsel ant = counter-screen for TAAR1 agonists: nonselective Ga16 antagonists. shares compounds with TAAR1 ag. CHO-Ga16 ATP-induced calcium, Fluo-8 fluorescence. inhibition, % at 3 µM. hit rate 39% among 2,400;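 active = inhibition above the plate's mean compound inhibition plus 3 SD, computed per plate, cut at about 22% in these data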;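 also: 0% = EC80 ATP with DMSO and 100% = DMSO wells without ATP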
* hit, by the source's call; · = no result given; + = active, no number. Only some compounds are listed: those with a hit (about 4.6% of all), similar ones and a draw of the others.

SMILES	OX1R antag-1	CHO parental Ca	TAAR1 ag	GPR7 antag	OX1R antag-2	TAAR1 antag	TAAR1 ag conf	Ga16 ag counter	TAAR1 desens	Ga16 nonsel ant
CC(C)C[C@H]1CN=C(N(C)C)N1CCc1cccc(F)c1	0	-4	14	·	-29	8	·	·	·	·
CC1Sc2ccc(S(=O)(=O)NCCc3ccccc3)cc2NC1=O (configuration not stated)	33	-24	69*	0	-26	3	66*	5	42	12
Cc1cccc(N2CCN(C(=O)c3ccc4c(c3)OCCO4)CC2C)c1 (configuration not stated)	28	-14	0	-14	-3	-8	·	·	·	·
O=C(Nc1ccccc1)Nc1ccncc1	8	1	82*	-6	1	53*	97*	6	86*	8
CN(C1CCCCC1)S(=O)(=O)c1ccc(C(=O)Nc2sc3c(c2C(N)=O)CC(C)(C)NC3(C)C)cc1	22	4	85*	10	8	39	58*	39*	28	35*
S=c1nc(NCCc2ccccc2Cl)c2ccccc2[nH]1	·	·	52*	-13	·	45	33	11	20	22*
CC(=O)N1N=C(c2cccc([N+](=O)[O-])c2)OC1(C)c1cccs1 (configuration not stated)	2	-19	58*	4	-27	54*	0	0	0	8
Cc1c(C(=O)NCc2ccccc2C(F)(F)F)sc(=O)n1Cc1ccccc1C#N	·	·	0	·	·	-6	·	·	·	·
O=C(NNC(=O)c1ccc(NC(=O)c2ccccc2)cc1)c1ccccc1	12	-3	61*	3	-22	16	22	0	14	3
O=C(CNCCc1ccccc1)N1CCc2ccccc2C1	20	-27	81*	-11	-15	27	99*	4	89*	5
CN(Cc1ccccc1)C(=O)c1cccnc1	5	-6	3	-13	-1	-9	·	·	·	·
O=C(Cc1csc2ccccc12)NCC1CC1	·	·	0	·	·	3	·	·	·	·
O=C(Cc1ccc([N+](=O)[O-])cc1)N1CCc2ccccc2C1	25	-12	55*	-6	-38	-4	74*	7	24	6
COc1cccc(-c2c(C(=O)N/N=C(\C)c3cccs3)nnn2-c2nonc2N)c1	28	-27	140*	-19	-22	87*	115*	84*	78*	28*
Cc1[nH]c(=O)[nH]c(=O)c1S(=O)(=O)N1CCCC(C(=O)NCCc2ccccc2)C1 (configuration not stated)	1	-12	3	7	-11	-2	·	·	·	·
CC(C)(C)NC(=O)NC(=O)COC(=O)CNC(=O)c1cc(Cl)cc([N+](=O)[O-])c1	68	-10	0	-1	-8	-3	·	·	·	·
CCCCOc1cc(NCc2ccccc2)c2ncn(C(C)C)c2c1	24	-50	66*	·	-91	50*	29	24*	25	24*
COc1cc(OC)c(NC(=O)C(Sc2nc(C)cc(C)c2C#N)c2ccccc2)cc1Cl (configuration not stated)	·	·	3	·	·	-7	·	·	·	·
CCOC(=O)CN1C(=O)NC(C)(c2ccc(OC(F)F)cc2)C1=O (configuration not stated)	12	14	15	5	-12	-14	·	·	·	·
CCOC(=O)C1=C(C(=O)OCC)C2N(Cc3ccc(C#N)cc3)c3ccccc3[C@@]23C[C@@H](C(=O)OC)N(S(=O)(=O)c2ccc(OC)cc2)C3=N1 (some centres not stated)	·	·	1	·	·	-20	·	·	·	·
COc1ccc2oc(C(=O)OCC(=O)NC3CCS(=O)(=O)C3)c(C)c2c1 (configuration not stated)	·	·	0	·	·	-14	·	·	·	·
CN(Cc1ccccc1)C(=O)c1csc(COCCO)n1	·	·	1	·	·	-3	·	·	·	·
CC(Cc1cccs1)NC(=O)Nc1ccc(F)cc1 (configuration not stated)	24	1	49*	-2	-2	-3	82*	2	21	1
CCN(CC)C(=O)C1=C(C)N(CCC2=CCCCC2)C(=O)C(CC(=O)NCc2ccco2)C1 (configuration not stated)	·	·	-2	·	·	-24	·	·	·	·
CN(C(=O)c1ccc(NC(=O)Cc2ccc([N+](=O)[O-])cc2)cc1)C1CC1	3	6	77*	·	11	39	97*	41*	35	17
SMILES	OX1R antag-1	CHO parental Ca	TAAR1 ag	GPR7 antag	OX1R antag-2	TAAR1 antag	TAAR1 ag conf	Ga16 ag counter	TAAR1 desens	Ga16 nonsel ant
COc1cc(N/N=C/c2ccccc2O)ncn1	11	5	49*	-4	-13	5	57*	9	53*	11
Cc1c(Cc2ccccc2)[n+](=O)c2ccccc2n1[O-]	·	·	0	·	·	-16	·	·	·	·
O=C(COc1ccc(-c2ccccc2)cc1)N/N=C/c1ccccc1Br	21	1	0	7	-35	17	·	·	·	·
CC(=O)Nc1ccc(S(=O)(=O)NCC(=O)OCC(=O)N2CCCCCC2)cc1	0	6	1	·	-5	-4	·	·	·	·
COC(=O)[C@@]1(Cc2ccc(F)cc2)[C@H]2c3cc(C(=O)N4CCCC4)n(CC4CC4)c3C[C@H]2CN1C(=O)c1ccccc1	·	·	70*	·	·	23	76*	38*	52*	32*
Cc1ccccc1OCCCN1CCC(C(O)(c2ccccc2)c2ccccc2)CC1	·	·	37*	·	·	34	51*	19*	38	26*
Cc1ccc(C(=O)NNC(=S)NC(=O)c2ccco2)cc1	11	66*	111*	5	64*	34	101*	82*	47	47*
Nc1cc(=O)[nH]c(SCC(=O)N2CCc3ccccc3C2)n1	6	-8	80*	-2	-10	75*	89*	5	43	7
Oc1c(C(c2cccs2)N2CCN(c3ccccc3)CC2)ccc2cccnc12 (configuration not stated)	28	-3	·	-10	-16	·	·	·	·	·

Screening results from PubChem BioAssay.
